Like-named read-outs stand apart in the source and are kept apart here.

For orientation: pKa means the pH at which an ionisable group is half protonated. Low values mean a stronger acid or weaker base, high ones a weaker acid or stronger base. What is called fraction unbound is the share of the substance not bound to proteins or other matrix. Higher therefore signals weak binding. As a reminder, the microsomal CLint is the capacity of the preparation to metabolise the compound, expressed as a volume cleared per time. One may read the kinact as the maximal first-order rate at which the target is inactivated. Usually efflux ratio stands for a quotient of directional permeabilities that is used to spot active efflux. The term logP denotes the decadic logarithm of the partition coefficient of the neutral form, usually between octanol and water. Lower therefore signals lower lipophilicity. Usually half-life stands for how long it takes for the measured level to halve.

Data set [1] can be described thus: Physicochemical properties. As to conditions: Experimental data.
The nature of data set [2]: Blood-to-plasma partition ratio. The format is in vitro ADME.
Data set [3] is described as follows: Unbound fraction in plasma. The format is in vitro ADME.
Data set [4] can be described thus: PBPK model input parameters predicted, optimized or estimated in Simcyp. Details: species or system human.
The target of the next data set is T1, CYP2C8 (Homo sapiens, UniProt P10632).
T1 sequence (P10632 1-490): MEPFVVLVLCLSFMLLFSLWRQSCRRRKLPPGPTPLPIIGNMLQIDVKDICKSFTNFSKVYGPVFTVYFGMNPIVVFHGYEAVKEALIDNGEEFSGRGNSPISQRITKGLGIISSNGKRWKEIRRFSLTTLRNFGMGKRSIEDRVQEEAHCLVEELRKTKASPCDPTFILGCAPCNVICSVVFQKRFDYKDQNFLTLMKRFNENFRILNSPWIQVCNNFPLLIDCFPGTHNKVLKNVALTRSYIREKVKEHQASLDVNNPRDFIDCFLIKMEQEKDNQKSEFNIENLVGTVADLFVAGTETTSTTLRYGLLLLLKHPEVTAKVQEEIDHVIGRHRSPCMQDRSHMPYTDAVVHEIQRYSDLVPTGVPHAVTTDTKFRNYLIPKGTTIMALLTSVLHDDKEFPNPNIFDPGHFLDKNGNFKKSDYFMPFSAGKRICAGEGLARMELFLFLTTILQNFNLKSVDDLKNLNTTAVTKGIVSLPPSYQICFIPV
Kind of data set: In vitro competitive and time-dependent inhibition of CYP2C8. The format is in vitro ADME.

The target of the next data set is CYP2C9 (Homo sapiens, UniProt P11712). Kind of data set: In vitro competitive inhibition of CYP2C9. The format is in vitro ADME.
In data set [5] the target is CYP3A4 (Homo sapiens, UniProt P08684). The data set can be described thus: biochemical. The format is in vitro ADME.
In the next data set the test system is human hepatocytes. The data set can be described thus: Metabolite profiling of 14C-acalabrutinib in human hepatocytes. The class given is in vitro ADME. The note with it: 20 μM 14C-acalabrutinib. The gist of the method:
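14C-labelled test compound at 20 μM was incubated with human hepatocytes from two male donors for qualitative metabolite profiling. Metabolism was apportioned between glutathione and CYP-mediated pathways, and the CYP3A share of CYP metabolite formation was estimated.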

The target in data set [6] is T2, P-gp (Homo sapiens, UniProt P08183). The data set can be described thus: Efflux in MDCKII-MDR1 cells. The class given is in vitro ADME. The note with it: dog, MDCK-MDR1.
For data set [7], the target named is T2, P-gp. Kind of data set: In vitro P-gp inhibition. The format is in vitro ADME.
A further data set deals with CYP1A2. Kind of data set: In vitro CYP induction, CYP1A2 marker substrate. The class given is in vitro ADME. The note with it: any concentration evaluated.
Another data set concerns CYP2B6. The data set can be described thus: In vitro CYP induction, CYP2B6 marker substrate. The format is in vitro ADME. The note with it: any concentration evaluated.
Data set [8] relates to CYP3A4. The class given is in vitro ADME. The note with it: any concentration evaluated.
The nature of data set [9]: Clinical pharmacokinetics of acalabrutinib and ACP-5862. The format is in vivo, human. The note with it: ACE-HV-001, oral. In short, it runs like this:
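Healthy subjects in a phase I dose-escalation study (ACE-HV-001) received single oral acalabrutinib doses of 25, 50, 75 or 100 mg (cohorts 3–6). In vivo total clearance was taken from this study's plasma concentration–time data.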

For data set [10] the following is noted: cited from earlier work.
The conditions of data set [11]: clinical DDI study with rifampicin; cited from earlier work.
For data set [12] the following is noted: cited from earlier work. The source holds these as a separate data set.
The test system of data set [13] is patients with relapsed CLL. The note with it: median follow-up 14.3 months; cited from earlier work.
The test system of data set [14] is patients with relapsed/refractory mantle cell lymphoma. The note with it: median follow-up 15.2 months; cited from earlier work.
Data set [15] has as its system CYP3A4. The data set can be described thus: Clearance of ACP-5862 in human liver microsomes. The format is in vitro ADME. The note with it: assigned to CYP3A4.
The next data set deals with CYP2C19 (Homo sapiens, UniProt P33261). The data set can be described thus: In vitro competitive inhibition of CYP2C19. The class given is in vitro ADME. The note with it: read-out: CYP2C19 Ki; reversible inhibition.
A further data set relates to BTK. The note with it: cited from earlier work.
The conditions of data set [16]: with strong CYP3A inhibitor clarithromycin; cited from earlier work.

T2 sequence (P08183 whole entry): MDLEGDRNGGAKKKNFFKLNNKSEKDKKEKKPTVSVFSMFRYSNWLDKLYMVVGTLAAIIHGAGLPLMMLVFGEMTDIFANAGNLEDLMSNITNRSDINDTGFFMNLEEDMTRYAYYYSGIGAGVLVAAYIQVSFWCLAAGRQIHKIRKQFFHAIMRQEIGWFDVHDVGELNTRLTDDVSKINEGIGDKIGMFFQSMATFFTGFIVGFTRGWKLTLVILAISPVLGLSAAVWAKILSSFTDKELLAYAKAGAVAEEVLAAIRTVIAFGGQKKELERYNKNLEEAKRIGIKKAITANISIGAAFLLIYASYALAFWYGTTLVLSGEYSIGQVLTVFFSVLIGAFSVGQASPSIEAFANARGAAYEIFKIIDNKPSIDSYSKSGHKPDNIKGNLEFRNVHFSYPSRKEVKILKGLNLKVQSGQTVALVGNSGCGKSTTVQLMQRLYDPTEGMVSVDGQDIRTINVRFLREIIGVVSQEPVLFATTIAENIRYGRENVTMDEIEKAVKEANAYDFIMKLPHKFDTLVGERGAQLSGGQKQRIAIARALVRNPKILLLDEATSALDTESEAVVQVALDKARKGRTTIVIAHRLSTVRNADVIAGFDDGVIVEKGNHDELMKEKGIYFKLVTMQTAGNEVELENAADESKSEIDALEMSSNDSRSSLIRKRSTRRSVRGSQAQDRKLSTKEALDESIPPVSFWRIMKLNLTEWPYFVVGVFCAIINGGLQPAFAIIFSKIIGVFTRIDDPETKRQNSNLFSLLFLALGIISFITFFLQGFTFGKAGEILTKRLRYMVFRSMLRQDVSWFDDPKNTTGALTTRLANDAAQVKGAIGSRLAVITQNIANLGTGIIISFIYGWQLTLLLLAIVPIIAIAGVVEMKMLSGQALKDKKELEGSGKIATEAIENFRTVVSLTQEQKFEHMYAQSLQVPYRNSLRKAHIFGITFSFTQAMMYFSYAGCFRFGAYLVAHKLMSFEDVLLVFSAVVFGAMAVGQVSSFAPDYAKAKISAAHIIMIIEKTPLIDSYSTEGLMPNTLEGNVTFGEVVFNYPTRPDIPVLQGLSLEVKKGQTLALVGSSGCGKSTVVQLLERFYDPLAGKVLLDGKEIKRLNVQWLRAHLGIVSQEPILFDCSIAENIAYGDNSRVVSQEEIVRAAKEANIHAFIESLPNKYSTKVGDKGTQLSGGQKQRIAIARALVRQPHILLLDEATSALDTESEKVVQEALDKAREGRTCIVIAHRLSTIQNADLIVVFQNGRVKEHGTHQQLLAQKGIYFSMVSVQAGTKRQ
CYP3A4 (Homo sapiens, UniProt P08684), sequence (P08684 whole entry): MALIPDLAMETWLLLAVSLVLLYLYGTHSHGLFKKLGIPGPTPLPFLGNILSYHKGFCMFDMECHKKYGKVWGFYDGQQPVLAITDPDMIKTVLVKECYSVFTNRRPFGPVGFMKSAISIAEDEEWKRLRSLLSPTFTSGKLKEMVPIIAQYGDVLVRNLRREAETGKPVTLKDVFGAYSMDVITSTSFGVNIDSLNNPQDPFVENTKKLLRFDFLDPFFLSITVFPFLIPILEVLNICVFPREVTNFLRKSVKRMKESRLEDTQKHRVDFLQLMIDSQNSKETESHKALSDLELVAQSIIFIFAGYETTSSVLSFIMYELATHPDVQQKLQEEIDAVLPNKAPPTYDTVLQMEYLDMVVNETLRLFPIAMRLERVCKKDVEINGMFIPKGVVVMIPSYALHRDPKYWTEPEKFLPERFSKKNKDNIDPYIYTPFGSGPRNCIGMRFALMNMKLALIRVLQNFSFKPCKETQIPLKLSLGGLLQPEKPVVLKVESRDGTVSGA
CYP2C9, sequence (P11712 whole entry): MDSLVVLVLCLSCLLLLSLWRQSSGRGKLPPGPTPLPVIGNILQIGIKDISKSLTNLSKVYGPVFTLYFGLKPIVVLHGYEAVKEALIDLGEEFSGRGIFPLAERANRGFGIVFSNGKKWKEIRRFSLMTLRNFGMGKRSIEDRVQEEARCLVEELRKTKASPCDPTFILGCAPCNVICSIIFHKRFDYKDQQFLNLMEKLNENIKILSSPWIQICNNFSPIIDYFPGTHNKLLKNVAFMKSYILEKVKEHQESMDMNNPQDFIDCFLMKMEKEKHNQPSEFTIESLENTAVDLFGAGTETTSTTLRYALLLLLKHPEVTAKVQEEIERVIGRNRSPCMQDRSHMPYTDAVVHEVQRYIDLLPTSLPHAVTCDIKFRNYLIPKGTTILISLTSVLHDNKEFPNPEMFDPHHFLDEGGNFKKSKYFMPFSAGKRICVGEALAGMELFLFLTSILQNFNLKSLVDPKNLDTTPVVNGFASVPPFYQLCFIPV
CYP2C19, sequence (P33261 whole entry): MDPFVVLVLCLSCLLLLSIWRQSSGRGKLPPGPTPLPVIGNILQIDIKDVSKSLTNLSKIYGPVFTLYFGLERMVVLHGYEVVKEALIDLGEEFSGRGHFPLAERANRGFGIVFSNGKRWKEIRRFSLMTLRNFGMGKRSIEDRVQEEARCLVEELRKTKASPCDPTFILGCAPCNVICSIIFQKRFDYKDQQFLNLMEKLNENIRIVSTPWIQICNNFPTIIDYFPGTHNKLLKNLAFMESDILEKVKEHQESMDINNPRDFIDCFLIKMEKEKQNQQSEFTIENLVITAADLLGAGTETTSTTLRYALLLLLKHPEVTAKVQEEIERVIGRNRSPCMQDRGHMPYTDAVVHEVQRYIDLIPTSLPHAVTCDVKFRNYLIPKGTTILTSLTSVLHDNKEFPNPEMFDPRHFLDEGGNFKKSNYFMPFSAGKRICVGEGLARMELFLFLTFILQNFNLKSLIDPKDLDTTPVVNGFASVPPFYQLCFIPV

Regarding `CC#CC(=O)N1CCC[C@H]1c1nc(-c2ccc(C(=O)Nc3ccccn3)cc2)c2c(N)nccn12` [Acalabrutinib], the Compound type result in data set [1] is given as “Diprotic base”. This molecule also displayed a pKa in data set [1] (pKa (first value)) of 3.54. Moreover, the blood plasma ratio in data set [2] (blood) was found to be 0.787. In addition, the fraction unbound in data set [3] (plasma) worked out at 0.026. Also, the “CYP3A4 CLint” value was 9.63 µL/min/pmol in [4] (Retrograde model, total CYP3A4 clearance) and 8.14 µL/min/pmol in data set [4] (the rest to other metabolites). In addition, the microsomal CLint in [4] (human, liver microsomes) is 290 µL/min/mg. In addition, the Ki on CYP2C8 came out at 20.6 µM; at CYP2C9, 11.3 µM; at CYP3A4 [5] (CYP3A4 Ki, reversible inhibition), 23.9 µM. Moreover, the kinact at CYP3A4 [5] (human) was 0.000308 s⁻¹. Further, in the data set on human hepatocytes, the “share of CYP3A in the formation of CYP metabolites” value is on record as ~ 90%. For the same molecule, the “relative contribution of CYP-mediated metabolic pathway” value in the data set with human hepatocytes (two male donors) is 79%. In addition, the “relative contribution of glutathione metabolic pathway” value with human hepatocytes (two male donors) came out at 21%. At P-gp [6], the efflux ratio at 1 μM was 42. Further, on P-gp [7], the P-gp inhibition result was “not a P‐gp inhibitor”. Besides, in the data set on CYP1A2, the “induction of metabolism of CYP1A2 marker substrate” value was “did not cause significant induction”. The “induction of metabolism of CYP2B6 marker substrate” value in the data set with CYP2B6 is reported as “did not cause significant induction”. In addition, the “induction of metabolism of CYP3A4 marker substrate” value in the data set with CYP3A4 [8] was “did not cause significant induction”. Further, the “in vivo total clearance” value in [9] is 169 L/h. In addition, the “CLR (renal clearance)” value in [10] (clinical study ACE-HV-009) is 1.33 L/h. The absolute oral bioavailability in data set [10] (healthy subjects) is listed as 25%. Moreover, the oral half-life entry in data set [10] (healthy subjects) is reported as “about 1.57 hours”. Further, the “accumulation after multiple doses” value in data set [10] (patients) is “no accumulation”. In addition, in data set [11], the “acalabrutinib AUC with rifampicin, reduced to % of control” value is given as ~ 20%. In addition, the “unchanged acalabrutinib, share of excreted dose” value in data set [12] (human mass-balance study) is reported as 1.2%. Moreover, the overall response rate in data set [13] is 95%. Further, the “investigator-assessed overall response rate” value in data set [14] is reported as 81%.
`CC#CC(=O)NCCCC(=O)c1nc(-c2ccc(C(=O)Nc3ccccn3)cc2)c2c(N)nccn12` [ACP‐5862]: in [1], the Compound type entry is recorded as “Diprotic base”, the logP worked out at 2.72, the “pKa (first value)” value was found to be 3.41 and the “pKa (second value)” value is 4.49. Moreover, the “B/P ratio (blood-to-plasma ratio)” value in data set [2] (Experimental data) stood at 0.65. Also, the “fu,plasma (unbound fraction in plasma)” value in data set [3] (Experimental data) came to 0.013. Further, the “Clint in vitro HLM, CYP3A4” value in the data set with CYP3A4 [15] was 23.6 µL/min/mg. Besides, on CYP2C8 (read-out: CYP2C8 KI, time-dependent inhibition), the Ki was found to be 4 µM. Also, the CYP2C8 kinact at CYP2C8 (time-dependent inhibition) was determined as 0.72 h⁻¹. Also, the Ki on CYP2C9 (read-out: CYP2C9 Ki, reversible inhibition) turned out to be 3.35 µM. Moreover, the Ki on CYP2C19 is 8.5 µM. Moreover, the “potency for BTK inactivation relative to parent acalabrutinib” value in the data set on BTK is listed as ~ 50%. Also, the “CLR (renal clearance)” value in [10] (ACP-5862, reported in ACE-HV-009) was 0.3 L/h. For the same molecule, the half-life in data set [10] (ACP-5862 after single oral dose of 100 mg acalabrutinib) was 6.9 h. For the same molecule, in data set [12] (human mass balance study), the “ACP-5862-related metabolites, share of total dose” value is recorded as 10%.
For `CCN1CCN(Cc2ccc(Nc3ncc(F)c(-c4cc(F)c5nc(C)n(C(C)C)c5c4)n3)nc2)CC1` [abemaciclib], the increase in exposure in data set [16] is listed as 3.4 fold.

Source of the values: PMC6656940 (CPT: Pharmacometrics & Systems Pharmacology, 2019).
